Measurements of several laboratories.
Compare with care: the assays were run in different laboratories.
CYP1A2: Cytochrome P450 1A2 (CYP1A2, Homo sapiens, UniProt P05177)

`NS(=O)(=O)c1ccc(-c2ccc(Nc3ccc(F)c(Cl)c3)cc2)cc1` has a viability of 75% (BHK-21; cell growth or viability, MTT; 100 µM).
The CC50 of `O=C1C(=O)c2cccnc2-c2ncccc21.O=C1C(=O)c2cccnc2-c2ncccc21.O=C1C(=O)c2cccnc2-c2ncccc21.[Cu+2].[O-][Cl+3]([O-])([O-])[O-].[O-][Cl+3]([O-])([O-])[O-]` is reported as over 200 µM (Vero; cell growth or viability, MTT; 72 h).
With `COC(=O)N[C@H](C(=O)N1CCC[C@H]1c1nc(-c2ccc3c(c2)O[C@@H](c2ccccc2)n2c-3cc3cc(-c4c[nH]c([C@@H]5CCCN5C(=O)[C@@H](NC(=O)OC)C(C)C)n4)ccc32)c[nH]1)C(C)C` the CC50 was over 600 µM (BHK-21; cell growth or viability, CCK-8; 48 h).
With `CC(=O)O[C@H]1[C@H](O[C@H]2CC[C@]34C[C@]35CC[C@]3(C)[C@@H]([C@@]6(C)CC[C@@H](C(C)(C)O)O6)[C@@H](O)C[C@@]3(C)[C@@H]5C[C@H](O[C@@H]3O[C@H](CO)[C@@H](O)[C@H](O)[C@H]3O)[C@H]4C2(C)C)OC[C@@H](O)[C@@H]1O` the IC50 was over 200 µM (CYP1A2; enzyme activity, inhibitor; human, liver microsomes).
`OC[C@H]1O[C@@H](c2cc(Cc3ccc(C4CC4)cc3)c(Cl)c3c2CCO3)[C@H](O)[C@@H](O)[C@@H]1O` has a Vd/F of 167 L (human, plasma; oral, 0.3 mg, single dose, fasted).
With `NS(=O)(=O)c1ccc(-c2ccc(Nc3ccncc3)cc2)cc1` the viability was 76% (BHK-21; cell growth or viability, MTT; 100 µM).
For `CC(=O)O[C@@H]1[C@@H](O)[C@H](O[C@H]2CC[C@]34C[C@]35CC[C@]3(C)[C@@H]([C@@]6(C)CC[C@@H](C(C)(C)O)O6)[C@@H](O)C[C@@]3(C)[C@@H]5C[C@H](O[C@@H]3O[C@H](CO)[C@@H](O)[C@H](O)[C@H]3O)[C@H]4C2(C)C)OC[C@H]1O`, the IC50 was over 200 µM (CYP1A2; enzyme activity, inhibitor; human, liver microsomes).
`N#Cc1cccc(-c2ccc3ncc(-c4cc(F)cc(F)c4)c(N4CCC(N)CC4)c3c2)c1O` gave a Vd/F of 300 L (human, plasma; oral, 20 mg, single dose).
`CCCSc1ccc2nc(NC(=O)OC)[nH]c2c1` has a CC50 of over 200 µM (Vero; cell growth or viability, MTT; 72 h).
`CC[C@H](C)[C@@H]([C@@H](CC(=O)N1CCC[C@H]1[C@H](OC)[C@@H](C)C(=O)N[C@@H](Cc1ccccc1)C(=O)NCCCO)OC)N(C)C(=O)[C@@H](NC(=O)[C@H](C(C)C)N(C)C)C(C)C` has an IC50 of 43.6 µM (Cytochrome P450 3A4 (CYP3A4, Homo sapiens, UniProt P08684); enzyme activity, inhibitor; human, liver microsomes).
The Vd/F of `C[C@@H](Oc1ccc(S(C)(=O)=O)cc1C(=O)N1C[C@@H]2C[C@]2(c2cc(C(F)(F)F)on2)C1)C(F)(F)F` is reported as 273 L (human, plasma; oral, 10 mg, single dose, fasted).
The Cmax of `CN(C)C(=O)c1cc2cnc(Nc3ccc(-c4ccc5c(=O)cc(N6CCOCC6)oc5c4)cc3)nc2n1C1CCCC1.Cl` is reported as 3300 ng/mL (BALB/c mouse, plasma; oral, 20 mg/kg).
For `COc1ccc2c(c1)CN(C(=O)CCN1CCC(Cc3ccccc3)CC1)CC[S@@+]2[O-]`, the Vd was 86.7 L (male human, plasma; intravenous, 0.15 mg/kg, healthy volunteers).
`C#CCC(Cc1cnc2nc(N)nc(N)c2n1)c1ccc(C(=O)N[C@@H](CCC(=O)O)C(=O)O)cc1` (some centres unmarked) gave a CC50 of 104 µM (BHK-21; cell growth or viability, CCK-8; 48 h).
